From the EternaBench riboswitch data

Tested on: MS2 coat protein
Assay: apparent Kd, MS2 coat protein; higher = weaker binding; RNA-MaP array; theophylline 2 mM where present
How it was run: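 Designs were transcribed by stalled E. coli RNA polymerase on Illumina sequencing-chip clusters. They were titrated with SNAP-549-labelled MS2 coat protein from 0.7 or 1.5 nM, doubling to 3 µM, without and then with constant ligand. Buffer: 100 mM Tris-HCl pH 7.5, 80 mM KCl, 4 mM MgCl2, BSA, DTT, yeast tRNA, Tween-20. Green signal was normalised to red-channel RNA signal and control-cluster median Fmax. Apparent Kd is the median of filtered per-cluster binding-curve fits.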

[1] = designed as: ON switch for theophylline, no ligand
[2] = ligand present: theophylline, designed as: ON switch for theophylline
[3] = designed as: OFF switch for theophylline, no ligand
[4] = ligand present: theophylline, designed as: OFF switch for theophylline

Row | Sequence | apparent Kd [1] [nM] | apparent Kd [2] [nM] | apparent Kd [3] [nM] | apparent Kd [4] [nM]
1 | ACACCGAAAGGUGCAUUUUCCUUUUCAGAUACCAGACUUUACGUUGUCCCUUGGCAGCUGUAUCACAUGAGGAUCACCCAUGUUG | 16.4 | 17.6 |  | 
2 | AGCGACAUGCGUGAUACCAGCUACAUGAGGAUCACCCAUGUGAGUAGGAAACUACUGUGUAGCCCUUGGCAGCACAGUGCAUGUC |  |  | 10.5 | 63.7
3 | AGACAUGUAAGAUAAAUGACUUAUACAGAUACCAGACUGUCUAAUGUCCCUUGGCAGCUGCAUAACAUGAGGAUCACCCAUGUAA |  |  | 28 | 26.1
4 | AAUAACAUGAGGAUCACCCAUGUAAAAGAUACCAGAGUGAUGAUCCUCCCUUGGCAGCUUAAACGCUAUUGAUUACAAUAGCGAA | 41.5 | 144 |  | 
5 | AGCCGAAACCUUGAUACCAGAUCAUGCUGCACAUGAGGAUCACCCAUGUCGUUAAACAUGGUCCCUUGGCAGCAAGUUAGGAUCU | 76.4 | 23.9 |  | 
6 | UUAUCUAUAUUCGAUACCAGUACCCUGGCCGCAAAUCCUAACAUGAGGAUCACCCAUGUGUACCCUUGGCAGCGGGUAUGGGUUU |  |  | 23.2 | 88.8
7 | CGUAUCGUAACUGAUACCAGUGUACUGACAUGAGGAUCACCCAUGUUGGGUUUUGUUGUACACCCUUGGCAGCAGAAUCGAUACG |  |  | 67 | 103
8 | GCACCAGGUACGGAUACCAGCUGCUCGAGAUACAUGAGGAUCACCCAUGUGACCUGGUUUAGCCCUUGGCAGCUGUACCUGGUGC | 15.8 | 9.98 |  | 
9 | AGUGUUAUAACUGAUACCAGACUUGCGCUUAAACAUGAGGAUCACCCAUGUAAAAUGGUUGUCCCUUGGCAGCAGAAAAUACACA | 74.1 | 21.6 |  | 
10 | GAACAUGAGGAUCACCCAUGUGAGAAUGAUACCAGUAGAAGAAGAUGCCCUUGGCAGCGUGCGUGAGGAUCACCCAUGUAGGAGG |  |  | 24.2 | 27.9
11 | CACUUCAUGUGAGAUACCAGUGCCUUACAUGAGGAUCACCCAUGUCGUAAUGUGGAGAAGCACCCUUGGCAGCUCGCUUCGAGUG | 83.9 | 71.7 |  | 
12 | AGAUCUUUCGAAAGAAGGAUAAUGGCUGAUACCAGAGACGAAAGUCUCCCUUGGCAGCAGUGCCAACAUGAGGAUCACCCAUGUA | 170 | 39.7 |  | 
13 | UGGCAGCACCUCAUGUGCUGCCAAGGUGAUACCAGCAUCGAAAGAUGCCCUUGGCAGCACCAACAUGAGGAUCACCCAUGUAAUA | 165 | 152 |  | 
14 | CGGUUUGUGAUGGAUACCAGCAGAGAAAAUGUUUAUCCUAACAUGAGGAUCACCCAUGUAUGCCCUUGGCAGCUGUUGUGGGCUG |  |  | 64.8 | 62.1
15 | AUACCUAAUGUUACAUUUUCCUUUUCAGAUACCAGACUUUACGUUGUCCCUUGGCAGCUGUAUCACAUGAGGAUCACCCAUGUUG | 16.6 | 16.9 |  | 
16 | AAAUAAAUAACUGAUACCAGUGGACUGACAUGAGGAUCACCCAUGUUGGGUUUUGUUGUCCACCCUUGGCAGCGGGCAUAUAAAA |  |  | 24.8 | 66.9
17 | AAACAUUGCUCAGAUACCAGACAUGAGGAUCACCCAUGUACCAAGGUACCCGAAAGGAAUGUCCCUUGGCAGCUGAGCAAUGAAA |  |  | 10.1 | 27.4
18 | UAAAACAUGAGGAUCACCCAUGUAAAAGAUACCAGAGUGAUGAUCCUCCCUUGGCAGCUUAACGCUGAUUGAUUACAAUCAGCGA | 93.9 | 180 |  | 
19 | ACUAGUUGUGCAGAUACCAGACAUGAGGAUCACCCAUGUUUGGGAUCUAAUGAUCAUCCUGUCCCUUGGCAGCUGUACAUCUAGA |  |  | 103 | 26.3
20 | GAUCCUCGUACGGAUACCAGCGACUAACAUGAGGAUCACCCAUGUGAUAAAGAAAAUAUUUGCCCUUGGCAGCCGAAUAGAUAGU | 72.7 | 34.9 |  | 
21 | UGUAACAUGAGGAUCACCCAUGUGAGUGAUACCAGACUAGUGUUGGUCCCUUGGCAGCACGCUGGACGAAUGUGUAGUCUAUGCG | 78.3 | 83.7 |  | 
22 | AUGUUUGUGUGAGAUACCAGUGAGGCCACAUGAGGAUCACCCAUGUCCCUCACUCCGGCCCACCCUUGGCAGCUCUUAUAGUAAA |  |  | 9.5 | 39.4
